The values below come from ChEMBL document CHEMBL1141052, “Boro-norleucine as a P1 residue for the design of selective and potent DPP7 inhibitors” (Bioorg Med Chem Lett, 2005).

The target of test [1] is T1, Prolyl endopeptidase FAP (Homo sapiens, UniProt Q12884).
T1 sequence (Q12884 whole entry): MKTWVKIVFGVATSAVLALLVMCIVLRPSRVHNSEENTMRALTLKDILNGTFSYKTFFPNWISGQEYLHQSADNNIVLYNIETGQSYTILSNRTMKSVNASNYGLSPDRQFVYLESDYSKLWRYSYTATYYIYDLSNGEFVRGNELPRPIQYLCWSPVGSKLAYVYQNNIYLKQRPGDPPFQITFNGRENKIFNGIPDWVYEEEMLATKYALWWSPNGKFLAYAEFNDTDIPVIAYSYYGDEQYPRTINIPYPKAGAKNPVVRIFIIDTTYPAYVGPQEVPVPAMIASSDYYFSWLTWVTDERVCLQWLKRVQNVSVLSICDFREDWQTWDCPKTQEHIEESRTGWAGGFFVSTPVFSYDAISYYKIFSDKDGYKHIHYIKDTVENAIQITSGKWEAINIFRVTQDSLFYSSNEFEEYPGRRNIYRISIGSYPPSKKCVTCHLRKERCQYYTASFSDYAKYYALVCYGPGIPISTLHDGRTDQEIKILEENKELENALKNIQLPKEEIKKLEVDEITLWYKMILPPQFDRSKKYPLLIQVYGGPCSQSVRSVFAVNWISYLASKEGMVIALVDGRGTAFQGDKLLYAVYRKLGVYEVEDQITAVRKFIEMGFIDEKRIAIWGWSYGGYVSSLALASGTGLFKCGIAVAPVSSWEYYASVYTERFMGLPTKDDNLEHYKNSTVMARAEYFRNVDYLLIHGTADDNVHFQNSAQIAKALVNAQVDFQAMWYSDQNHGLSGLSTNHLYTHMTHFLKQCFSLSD
The test can be described thus: Inhibitory concentration against human fibroblast activation protein alpha; ni = no inhibition at 33 uM concentration.

In test [2] the target is T2, Dipeptidyl peptidase 4 (Homo sapiens, UniProt P27487). The test can be described thus: Percent inhibition against human dipeptidylpeptidase 4 at 33 uM concentration.
Target sequence in this assay (P27487 whole entry, looked up): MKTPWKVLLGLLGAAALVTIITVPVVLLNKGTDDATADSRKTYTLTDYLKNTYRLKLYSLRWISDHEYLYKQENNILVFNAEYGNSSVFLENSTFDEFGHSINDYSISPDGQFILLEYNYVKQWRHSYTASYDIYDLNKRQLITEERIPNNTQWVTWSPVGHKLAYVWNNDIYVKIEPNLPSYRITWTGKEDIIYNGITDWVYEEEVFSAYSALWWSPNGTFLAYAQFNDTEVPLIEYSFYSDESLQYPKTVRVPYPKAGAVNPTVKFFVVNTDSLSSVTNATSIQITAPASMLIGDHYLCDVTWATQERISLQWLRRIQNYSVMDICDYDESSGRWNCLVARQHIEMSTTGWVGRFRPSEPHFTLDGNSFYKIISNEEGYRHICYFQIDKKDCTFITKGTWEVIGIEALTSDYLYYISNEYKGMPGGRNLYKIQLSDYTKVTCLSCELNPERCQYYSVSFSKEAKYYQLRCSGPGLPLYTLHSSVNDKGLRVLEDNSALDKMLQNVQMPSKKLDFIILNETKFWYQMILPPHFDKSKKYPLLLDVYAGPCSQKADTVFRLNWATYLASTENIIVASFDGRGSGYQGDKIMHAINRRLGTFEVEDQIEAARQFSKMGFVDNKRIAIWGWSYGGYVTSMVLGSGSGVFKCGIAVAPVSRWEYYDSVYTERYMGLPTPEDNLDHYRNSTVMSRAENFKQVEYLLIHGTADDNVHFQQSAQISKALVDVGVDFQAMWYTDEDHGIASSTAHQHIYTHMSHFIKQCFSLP
Test [3] has as its target Dipeptidyl peptidase 2 (Homo sapiens, UniProt Q9UHL4). Put plainly: Inhibitory concentration against human dipeptidylpeptidase 7.
The target in test [4] is T2, Dipeptidyl peptidase 4. The test can be described thus: Inhibitory concentration against human dipeptidylpeptidase 4.
Target sequence in this assay (P27487 whole entry): as the sequence (P27487 whole entry, looked up) above
The target of test [5] is Dipeptidyl peptidase 8 (Homo sapiens, UniProt Q6V1X1). The test can be described thus: Inhibitory concentration against human dipeptidylpeptidase 8 using FP-TAMRA incubated for 30 min; ni = no inhibition at 20 uM concentration. A digest of the protocol:
(§1)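 DPP8 and DPP9 from MDA-MB-435 cell lysate. Compounds dissolved in 50% DMSO/50 mM glycine buffer pH 2.5 (final DMSO 1% v/v), serially diluted into lysate, FP-TAMRA activity-based probe labeling, 30 min, quenched with loading buffer. Labeled enzyme resolved by SDS–PAGE, TAMRA fluorescence read by flatbed gel scanner. Duplicates; activity as % of enzyme-alone control, IC50 from Hill fit.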

For test [6], the target named is T2, Dipeptidyl peptidase 4.
Target sequence in this assay (P27487 whole entry): as the sequence (P27487 whole entry, looked up) above
Test [7] addresses T3, Dipeptidyl peptidase 9 (Homo sapiens, UniProt Q86TI2). The test can be described thus: Inhibitory concentration against human dipeptidylpeptidase 9 using FP-TAMRA incubated for 30 min; ni = no inhibition at 20 uM concentration. In outline: as §1
Target sequence in this assay (Q86TI2 whole entry): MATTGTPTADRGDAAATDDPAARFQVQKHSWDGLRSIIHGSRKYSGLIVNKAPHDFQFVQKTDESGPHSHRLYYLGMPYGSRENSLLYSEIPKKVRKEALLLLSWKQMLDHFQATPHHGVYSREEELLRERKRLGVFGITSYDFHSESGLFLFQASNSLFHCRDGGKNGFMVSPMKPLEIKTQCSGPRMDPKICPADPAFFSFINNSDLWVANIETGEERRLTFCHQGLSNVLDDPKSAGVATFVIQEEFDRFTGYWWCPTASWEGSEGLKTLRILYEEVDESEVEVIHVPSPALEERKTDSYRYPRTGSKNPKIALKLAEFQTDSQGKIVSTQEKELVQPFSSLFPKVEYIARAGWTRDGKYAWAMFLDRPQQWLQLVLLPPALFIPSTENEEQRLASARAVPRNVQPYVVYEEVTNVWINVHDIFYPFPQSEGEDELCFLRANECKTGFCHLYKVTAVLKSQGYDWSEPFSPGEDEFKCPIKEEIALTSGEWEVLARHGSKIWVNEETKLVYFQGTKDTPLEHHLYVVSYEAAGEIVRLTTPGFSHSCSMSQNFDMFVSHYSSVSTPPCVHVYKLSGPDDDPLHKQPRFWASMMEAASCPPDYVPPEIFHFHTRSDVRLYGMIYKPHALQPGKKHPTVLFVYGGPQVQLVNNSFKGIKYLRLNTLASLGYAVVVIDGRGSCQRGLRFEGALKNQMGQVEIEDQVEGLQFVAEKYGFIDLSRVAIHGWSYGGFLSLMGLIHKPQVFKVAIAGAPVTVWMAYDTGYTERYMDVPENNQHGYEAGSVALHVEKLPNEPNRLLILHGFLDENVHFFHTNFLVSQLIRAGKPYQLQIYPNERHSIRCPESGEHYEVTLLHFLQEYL
Test [8] has as its target T3, Dipeptidyl peptidase 9. The test can be described thus: Percentage inhibition against human dipeptidylpeptidase 9 using FP-TAMRA incubated for 30 min at 20 uM concentration. A digest of the protocol: as §1
Target sequence in this assay (Q86TI2 2-863 limits assumed): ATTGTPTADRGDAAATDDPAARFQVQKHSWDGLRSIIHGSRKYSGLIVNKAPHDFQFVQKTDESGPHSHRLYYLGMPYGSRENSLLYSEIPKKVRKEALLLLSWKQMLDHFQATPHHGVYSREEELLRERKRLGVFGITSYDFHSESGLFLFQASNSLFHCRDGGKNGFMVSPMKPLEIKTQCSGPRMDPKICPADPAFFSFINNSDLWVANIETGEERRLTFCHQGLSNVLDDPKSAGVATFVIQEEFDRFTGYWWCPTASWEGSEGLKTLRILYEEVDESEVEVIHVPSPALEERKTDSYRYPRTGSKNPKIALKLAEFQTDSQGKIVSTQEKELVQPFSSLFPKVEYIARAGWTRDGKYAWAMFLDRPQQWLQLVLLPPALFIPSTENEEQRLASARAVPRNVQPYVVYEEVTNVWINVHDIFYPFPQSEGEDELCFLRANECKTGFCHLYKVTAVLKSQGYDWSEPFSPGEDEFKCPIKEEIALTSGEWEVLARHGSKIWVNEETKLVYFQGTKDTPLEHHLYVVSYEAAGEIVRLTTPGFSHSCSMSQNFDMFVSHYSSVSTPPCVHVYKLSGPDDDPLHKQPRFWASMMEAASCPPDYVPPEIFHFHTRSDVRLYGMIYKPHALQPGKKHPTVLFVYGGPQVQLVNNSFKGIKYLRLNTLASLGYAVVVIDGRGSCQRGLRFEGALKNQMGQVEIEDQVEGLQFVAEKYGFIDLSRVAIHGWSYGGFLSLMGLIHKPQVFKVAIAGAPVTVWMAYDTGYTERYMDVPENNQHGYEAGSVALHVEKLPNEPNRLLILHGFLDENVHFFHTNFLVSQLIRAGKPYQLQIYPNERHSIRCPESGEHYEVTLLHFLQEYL

Dipeptidyl peptidase 8, sequence (Q6V1X1 whole entry): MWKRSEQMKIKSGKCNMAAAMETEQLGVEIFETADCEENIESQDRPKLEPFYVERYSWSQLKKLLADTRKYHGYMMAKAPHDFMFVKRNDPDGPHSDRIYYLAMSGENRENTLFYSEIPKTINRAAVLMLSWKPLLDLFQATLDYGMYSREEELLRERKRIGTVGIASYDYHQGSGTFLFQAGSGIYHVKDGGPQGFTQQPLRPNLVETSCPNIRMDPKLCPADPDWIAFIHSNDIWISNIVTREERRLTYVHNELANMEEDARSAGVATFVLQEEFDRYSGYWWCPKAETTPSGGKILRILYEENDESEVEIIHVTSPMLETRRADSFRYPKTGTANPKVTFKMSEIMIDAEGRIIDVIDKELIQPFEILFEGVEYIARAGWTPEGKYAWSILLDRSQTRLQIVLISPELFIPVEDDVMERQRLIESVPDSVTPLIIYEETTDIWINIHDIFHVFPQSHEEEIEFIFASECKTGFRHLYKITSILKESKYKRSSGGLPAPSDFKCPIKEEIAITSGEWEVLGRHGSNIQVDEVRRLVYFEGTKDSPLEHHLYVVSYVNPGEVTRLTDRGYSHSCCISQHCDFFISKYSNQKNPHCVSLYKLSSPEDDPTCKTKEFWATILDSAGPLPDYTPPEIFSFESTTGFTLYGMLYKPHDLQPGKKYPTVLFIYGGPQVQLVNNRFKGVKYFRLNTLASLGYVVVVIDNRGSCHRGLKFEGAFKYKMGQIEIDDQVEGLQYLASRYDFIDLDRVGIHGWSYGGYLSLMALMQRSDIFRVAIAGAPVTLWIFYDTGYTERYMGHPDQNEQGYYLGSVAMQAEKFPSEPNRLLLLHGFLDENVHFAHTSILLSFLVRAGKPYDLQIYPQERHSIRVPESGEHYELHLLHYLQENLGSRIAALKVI

For the compound `CCCC[C@@H](NC(=O)[C@@H](N)CCN)B(O)O`, the IC50 (in general, the midpoint of a concentration-inhibition curve) was “No inhibition” in test [1] and 0.00048 µM in test [3]. The inhibition (in general, the relative decrease from the control value, in per cent) in test [2] was 40%.

`CC(C)[C@H](N)C(=O)N[C@@H](C)B(O)O` showed an IC50 in test [3] of 0.16 µM.

With `CCCC[C@@H](NC(=O)[C@@H](N)CC)B(O)O`, the IC50 entry in test [1] is “No inhibition”; in test [3], 0.049 µM; in test [4], 32 µM.

Take `CCCC[C@@H](NC(=O)[C@@H](N)CN)B(O)O`: the 50% inhibitory concentration (IC50) result was “No inhibition” in test [1], “No inhibition” in test [5], 0.0082 µM in test [3] and 2 µM in test [4].

As for `CCCC[C@@H](NC(=O)[C@@H](N)CCCCN)B(O)O`, the values for the IC50 result in test [6], in test [1] and in test [3] were “Not Active”, “No inhibition” and 0.0037 µM, respectively.

For `NCC[C@H](N)C(=O)N1CCC[C@@H]1B(O)O`, the IC50 in test [3] was found to be 0.00072 µM; in test [4], 0.015 µM.

`CCCC[C@@H](NC(=O)[C@@H](N)CCCC)B(O)O`: the IC50 entry in test [1] is “No inhibition”; in test [3], 0.018 µM; in test [4], 0.37 µM.

For `CCCCCNC(=O)[C@@H](N)CCCC`, the IC50 result is “No inhibition” in test [1], “No inhibition” in test [5], 5.5 µM in test [3] and “No inhibition” in test [7]. For the same compound, the inhibition in test [2] is 35%.

In the case of `CCCC[C@@H](NC(=O)[C@@H](N)C(C)C)B(O)O`, the figures for the IC50 result in test [1], in test [3] and in test [4] were “No inhibition”, 0.04 µM and 17 µM, respectively.

Turning to `CCCC[C@@H](NC(=O)[C@@H](N)CCC)B(O)O`, the IC50 entry was “No inhibition” in test [1], 0.071 µM in test [3] and 0.81 µM in test [4].

With `CCCC[C@H](N)C(=O)N1CCC[C@@H]1B(O)O`, the IC50 was found to be 0.002 µM in test [3] and 0.0045 µM in test [4].

On to `CCCC[C@@H](NC(=O)[C@H](C)N)B(O)O`, for which the results for the IC50 entry in test [6], in test [1] and in test [3] were “Not Active”, “No inhibition” and 0.22 µM, respectively. In test [8], this compound returned an inhibition of 40%.

Turning to `CCCC[C@@H](NC(=O)[C@@H](N)CCCN)B(O)O`, the IC50 entry is “No inhibition” in test [1], 0.0047 µM in test [3] and 1.2 µM in test [4].

Regarding `CCCCCNC(=O)[C@@H](N)CCN`, the IC50 entry in test [6] is “Not Active”; in test [1], “No inhibition”; in test [5] it was “No inhibition”; in test [3], 2.6 µM; in test [7] it was “No inhibition”.

As to `CCCC[C@@H](NC(=O)[C@@H]1CCCN1)B(O)O`, the IC50 entry in test [6] was “Not Active”; in test [1] it was “No inhibition”; in test [5], “No inhibition”; in test [3] it was 0.89 µM. In addition, in test [8], the inhibition was 35%.
